Assay results reported in ChEMBL document CHEMBL1139364, “Codrugs linking L-dopa and sulfur-containing antioxidants: new pharmacological tools against Parkinson's disease” (J Med Chem, 2009).
In brackets after ≈: the same amount, converted by molar mass. Activity calls are given as the source filed them. The calls are words filed in the database; no cut-off is given here. Where a SMILES comes first, the peptide text is derived from it. [ ]: non-standard residue; d: D form. Dopa = N[C@@H](Cc1ccc(O)c(O)c1)C(=O)O

Legend:
Rattus norvegicus [1] = test: Antiparkinson activity in Wistar rat striatum assessed as L-dopa levels per mg of tissue at 1 umol/kg, icv after 1 week; assay type: functional
Outline: (§1)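 Rats dosed icv for 1 week at 1 µmol/kg; striatal L-dopa and dopamine quantified by HPLC with electrochemical detection; three experiments, mean with standard error.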

[2] = Solubility at 50 mg in phosphate buffer at pH 1.3; assay type: physicochemical
Outline: (§2)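 Solubility in water and in buffers at pH 1.3, 5.0 and 7.4 via shake-flask approach; concentration determined by HPLC with UV diode-array detection.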

Rattus norvegicus [3] = test: Effect on behavioral changes in icv dosed Wistar rat assessed as anxiety-like behavior by open-field studies; assay type: functional, organism-based
Rattus norvegicus [4] = test: Antiparkinson activity in po dosed rat striatum assessed as L-dopa levels per mg of tissue after 6 hrs
[5] = Stability assessed as half life in hydrochloric acid buffer at pH 1.3; assay type: physicochemical
Outline: (§3)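 Incubation at 37 °C in simulated gastric fluid (pH 1.3) or isotonic sodium phosphate buffer (pH 7.4); loss of parent monitored by HPLC UV-DAD; pseudo-first-order rate constants from slope of log residual compound vs time, giving half-life.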

[6] = Stability assessed as half life in isotonic sodium phosphate buffer at pH 7.4; assay type: physicochemical; outline: as §3
Rattus norvegicus [7] = test: Effect on behavioral changes in po dosed Wistar rat assessed as decrease in grooming activity after 1.5 hrs by open-field studies compared to L-dopa
Rattus norvegicus [8] = test: Effect on behavioral changes in icv dosed Wistar rat assessed as increase in grooming activity after 3 days by open-field studies; assay type: functional, organism-based
Rattus norvegicus [9] = test: AUC in Sprague-Dawley rat assessed as L-dopa level at 0.332 mmol/kg, po; assay type: ADME, organism-based, Plasma; settings: in vivo
Outline: (§4)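 Male Sprague–Dawley rats dosed orally at 0.332 mmol/kg; plasma L-dopa followed over time; noncompartmental parameters (Cmax, Tmax, AUC, AUMC, MRT) derived from plasma concentration profiles; data mean ± SE.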

[10] = Antioxidant activity against lucigenin-induced super oxide radicals by chemiluminescence assay; assay type: functional
Outline: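 Chemiluminescence assay; superoxide anions generated by xanthine/xanthine oxidase system, signal amplified with lucigenin.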

[11] = Antioxidant activity against luminol-induced peroxide radicals by chemiluminescence assay; assay type: functional
Outline: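 Chemiluminescence assay with luminol used to measure hydrogen peroxide level.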

Rattus norvegicus [12] = test: Effect on behavioral changes in icv dosed Wistar rat assessed as decrease in rearing episodes after 1.5 hrs by open-field studies compared to L-dopa; assay type: functional, organism-based
Rattus norvegicus [13] = test: Mean residence time in Sprague-Dawley rat assessed as L-dopa level at 0.332 mmol/kg, po; assay type: ADME, organism-based; settings: in vivo; outline: as §4
[14] = Solubility in water; assay type: physicochemical; outline: as §2
Rattus norvegicus [15] = test: Effect on behavioral changes in icv dosed Wistar rat assessed as increase in spontaneous locomotory activity after 3 days by open-field studies; assay type: functional, organism-based
Rattus norvegicus [16] = test: AUMC in Sprague-Dawley rat assessed as L-dopa level at 0.332 mmol/kg, po; assay type: ADME, organism-based; settings: in vivo; outline: as §4
[17] = Stability in rat plasma assessed as half life; assay type: ADME, cell-free
Outline: (§5)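 Conversion to L-dopa at 37 °C in rat or human plasma diluted to 80% with isotonic sodium phosphate buffer pH 7.4; residual compound followed over time; pseudo-first-order constants from log residual vs time slope, giving half-life.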

Rattus norvegicus [18] = test: Effect on behavioral changes in icv dosed Wistar rat assessed as increase in rearing episodes after 3 days by open-field studies; assay type: functional, organism-based
[19] = Partition coefficient, log K pf the compound; assay type: physicochemical; settings: octanol/water
Outline: (§6)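 Partition between n-octanol and phosphate buffer pH 7.4 by saturated shake-flask method; compound concentration in phases measured by HPLC with UV diode-array detection.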

Rattus norvegicus [20] = test: Tmax in Sprague-Dawley rat assessed as L-dopa level at 0.332 mmol/kg, po; assay type: ADME, organism-based; settings: in vivo; outline: as §4
Rattus norvegicus [21] = test: Sedative activity in icv dosed Wistar rat assessed as reduction of explorative activity; assay type: functional, organism-based
Rattus norvegicus [22] = test: Effect on behavioral changes in po dosed Wistar rat assessed as decrease in spontaneous locomotory activity after 1.5 hrs by open-field studies compared to L-dopa
[23] = Solubility at 50 mg in phosphate buffer at pH 7.4; assay type: physicochemical; outline: as §2
[24] = Plasma concentration in Sprague-Dawley rat after 8 hrs; assay type: ADME, organism-based
Outline: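 Male Sprague–Dawley rats given 0.332 mmol/kg orally; plasma L-dopa measured over time, including at 8 h; mean ± SE.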

[25] = Lipophilicity, log P pf the compound at pH 7.4 by saturated shake-flask method; assay type: physicochemical; settings: buffer; outline: as §6
[26] = Solubility at 50 mg in phosphate buffer at pH 5.0; assay type: physicochemical; outline: as §2
Rattus norvegicus [27] = test: Cmax in Sprague-Dawley rat assessed as L-dopa level at 0.332 mmol/kg, po; assay type: ADME, organism-based; design: dose 0.332 mmol/kg, route oral; settings: in vivo; outline: as §4
Rattus norvegicus [28] = test: Antiparkinson activity in Wistar rat striatum assessed as dopamine levels per mg of tissue at 1 umol/kg, icv after 1 week; assay type: functional; outline: as §1
[29] = Stability in human plasma assessed as half life; assay type: ADME, cell-free; outline: as §5

Compound | solubility [2] [µg/mL] | Activity (Rattus norvegicus [3]) | half-life [5] [h] | half-life [6] [h] | Activity (Rattus norvegicus [7]) | AUC (Rattus norvegicus [9]) [ug/hr.ml] | Activity [10] | Activity [11] | Activity (Rattus norvegicus [12]) | MRT (Rattus norvegicus [13]) [h] | solubility [14] [µg/mL] | AUMC (Rattus norvegicus [16]) [ug/ml.hr'2] | half-life [17] [h] | log K [19] | Tmax (Rattus norvegicus [20]) [h] | Activity (Rattus norvegicus [22]) | solubility [23] [µg/mL] | solubility [26] [µg/mL] | Cmax (Rattus norvegicus [27]) [ng/mL] | half-life [29] [h] | other results
COC(=O)[C@H](Cc1ccc(O)c(O)c1)NC(=O)[C@H](CCSC)NC(C)=O (Ac-Met-[Dopa]-OMe) | 154 (≈ 401 µM) | Active | 296 | 30.2 | Active | 1624.91 | Active | Active | Active | 7.58 | 101 (≈ 262 µM) | 12319.3 | 1.92 | -0.22 | 4.22 | Active | 174 (≈ 453 µM) | 237 (≈ 618 µM) | 62870 | 5.25 | Activity (Rattus norvegicus [1]): 4.03 pmol/mg; Activity (Rattus norvegicus [4]): 18 pmol/mg; Activity (Rattus norvegicus [8]): Active; Activity (Rattus norvegicus [15]): Active; Activity (Rattus norvegicus [18]): Active; Activity (Rattus norvegicus [21]): Active; concentration at 8 h [24]: 53000 ng/mL; logD [25]: 0.38; Activity (Rattus norvegicus [28]): 0.09 pmol/mg
COC(=O)[C@H](Cc1ccc(O)c(O)c1)NC(=O)[C@H](CS)NC(=O)[C@@H](CS)NC(C)=O | 20 (≈ 43.5 µM) | Active | 293 | 48.5 | Active | 432.2 | Active | Active | Active | 8.35 | 15 (≈ 32.6 µM) | 3608.38 | 0.93 | -0.11 | 1.55 | Active | 9.08 (≈ 19.8 µM) | 15.1 (≈ 32.7 µM) | 16310 | 3.39 | logD [25]: -0.14
COC(=O)[C@H](Cc1ccc(O)c(O)c1)NC(=O)[C@H](CS)NC(C)=O (Ac-Cys-[Dopa]-OMe) | 208 (≈ 584 µM) |  | 301 | 46.2 | Active | 179.06 | Active | Active | Active | 9.34 | 210 (≈ 590 µM) | 1673.2 | 0.78 | -0.3 | 4.05 | Active | 201 (≈ 563 µM) | 228 (≈ 639 µM) | 6910 | 1.16 | 
COC(=O)[C@H](CS)NC(=O)[C@H](Cc1ccc(O)c(O)c1)NC(C)=O (Ac-[Dopa]-Cys-OMe) | 147 (≈ 414 µM) | Active | 291 | 48 | Active | 110.62 | Active | Active | Active | 9.52 | 154 (≈ 431 µM) | 1053.36 | 0.61 | -0.26 | 4.11 | Active | 159 (≈ 447 µM) | 152 (≈ 426 µM) | 6190 | 1.09 | 
COC(=O)[C@H](Cc1ccc(O)c(O)c1)NC(=O)[C@H](CS)NC(=O)C(C)(C)S | 7.07 (≈ 17 µM) | Active | 292 | 21.3 | Active | 493.29 | Active | Active | Active | 8.22 | 14.3 (≈ 34.4 µM) | 4056.32 | 1.16 | 0.2 | 6.04 | Active | 13.5 (≈ 32.3 µM) | 3.82 (≈ 9.17 µM) | 17410 | 1.5 | logD [25]: 0.92
COC(=O)[C@H](CCSC)NC(=O)[C@H](Cc1ccc(O)c(O)c1)NC(C)=O (Ac-[Dopa]-Met-OMe) | 256 (≈ 665 µM) | Active | 292 | 26.9 | Active | 984.01 | Active | Active | Active | 6.96 | 103 (≈ 268 µM) | 6844.84 | 1.55 | -0.25 | 2.25 | Active | 101 (≈ 262 µM) | 247 (≈ 642 µM) | 51070 | 4.39 | Activity (Rattus norvegicus [1]): 2.13 pmol/mg; Activity (Rattus norvegicus [4]): 8 pmol/mg; Activity (Rattus norvegicus [8]): Active; Activity (Rattus norvegicus [15]): Active; Activity (Rattus norvegicus [18]): Active; Activity (Rattus norvegicus [21]): Active; logD [25]: -0.19; Activity (Rattus norvegicus [28]): 0.22 pmol/mg
N[C@@H](Cc1ccc(O)c(O)c1)C(=O)O [LEVODOPA] |  |  |  |  |  | 117.73 |  |  |  | 8.95 |  | 1053.92 |  |  | 1.03 |  |  |  | 5630 |  | Activity (Rattus norvegicus [1]): 3.36 pmol/mg; Activity (Rattus norvegicus [28]): 0.07 pmol/mg
